Screens deposited in PubChem by several laboratories.
In the library only some 4.1% were active in any assay of this set; here they are far more common.
KCNK9 block: inhibitors of human KCNK9 two-pore domain potassium channel. HEK293 KCNK9, FluxOR thallium flux fluorescence; active compounds read low. B-score at 10 µM. 310,000 compounds, 1.2% hits. AID 488922;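 active means ratio B-score over 3 SD below the library mean, with starting fluorescence within 5 SD of its mean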;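 further: negative B-score means less thallium flux so channel inhibition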
Target sequence (Q9NPC2 whole entry, looked up, the tested form may be a part): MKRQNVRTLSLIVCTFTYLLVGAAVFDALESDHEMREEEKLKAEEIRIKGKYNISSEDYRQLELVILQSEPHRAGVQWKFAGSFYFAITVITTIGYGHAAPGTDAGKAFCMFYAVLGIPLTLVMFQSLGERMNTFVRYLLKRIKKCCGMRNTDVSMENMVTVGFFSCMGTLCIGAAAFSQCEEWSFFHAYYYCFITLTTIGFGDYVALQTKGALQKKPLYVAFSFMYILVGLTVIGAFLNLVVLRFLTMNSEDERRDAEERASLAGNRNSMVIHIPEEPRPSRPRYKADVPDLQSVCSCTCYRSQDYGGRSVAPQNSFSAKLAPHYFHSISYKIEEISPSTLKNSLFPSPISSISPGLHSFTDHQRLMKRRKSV
Cl transport mod: modulators of human KCC2 chloride dependent transport. B-score of Tl+ flux slope (higher = more flux/activation; lower = inhibition) at 10 µM. 190,000 compounds, 2.2% hits. KCC2 cells, thallium flux FluoZin-2 fluorescence. AID 1456;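 active means thallium flux slope and its plate-corrected score both differing from the plate sample mean at a set confidence after two filtering rounds, in either direction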;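 further: slope of fluorescence scaled to starting intensity during 10 to 20 s after thallium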
KCNK3 inh: human KCNK3 channel inhibition, primary screen | O14649 | CHO-KCNK3 thallium flux, FluxOR fluorescence; active compounds read low | B-score at 10 µM | 340,000 compounds, 0.84% hits | AID 602410;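 active means B-score under library mean minus 4 SD, starting fluorescence ratio at most library mean plus 5 SD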;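 further: more negative B-score means stronger inhibition of thallium flux through KCNK3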
KCNQ1 block: inhibitors of human KCNQ1 potassium channel; B-score at 10 µM; CHO-K1 KCNQ1, FluxOR thallium flux fluorescence; active compounds read high; 310,000 compounds, 1.3% hits; AID 2642; P51787;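 active means compounds whose thallium flux B-score, printed positive for inhibition, exceeds three library SD while starting fluorescence stays within three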;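 further: channel opened by potassium depolarization with thallium stimulus after 20 min compound exposure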
hERG protect: hERG (human) protection from proarrhythmic block; Q12809; CHO-hERG, FluxOR thallium flux, dofetilide IC70 present; activation (rescue from dofetilide block), less the hit threshold, % at 10 µM; 310,000 compounds, 0.51% hits;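 active means activation above the mean of controls blocked by dofetilide plus 5 SD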;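 further: thallium influx through hERG after potassium depolarization seen as dye fluorescence rise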
KCNQ1 pot: potentiates or activates the human KCNQ1 potassium channel; P51787; CHO-K1 KCNQ1, thallium flux FluxOR fluorescence; active compounds read high; B-score at 10 µM; 310,000 compounds, 0.35% hits;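 active means fluorescence ratio B-score, a plate-corrected score, at least three library SD, with initial intensity B-score within 5 SD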
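System: Stable KCNQ1 CHO-K1 line | Incubation: 90 min dye loading and 20 min compound exposure, both at room temperature | Measure: Ratio B score | Medium: Assay buffer for compound exposure, DMSO matched across wells | Compound dosing: Single-concentration screen | Probe or stimulus: K+/Tl+ depolarizing stimulus | Measured by: Kinetic FluxOR fluorescence, 10 s baseline plus 110 s post-stimulus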
KCNK9 inh conf: human KCNK9 inhibitor confirmation; 4,900 compounds, 43% hits; shares compounds with KCNK9 block; inhibition, % at 10 µM; AID 492992; HEK293 KCNK9 cells, FluxOR thallium flux fluorescence;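 active means thallium signal inhibited by more than 5 SD of the compound-free buffer control wells, on both duplicate plates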;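 further: 0% = assay buffer control wells without compound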
Kir2-1 spec: selectivity of KCNK9 modulators against mouse Kir2.1. shares compounds with KCNK9 block. Kir2.1 cells, FluxOR thallium flux fluorescence. inhibition, % at 10 µM. 4,900 compounds, 4% hits. AID 492993;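 active means thallium signal drop more than 5 SD beyond the mean of the no-compound control wells, seen in both duplicate plates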;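 further: signal is fluorescence rise after thallium addition divided by baseline fluorescence; plate controls were assay buffer only for no effect and full block by chlorpromazine control for full effect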
HEK293 Tl ctr: second counter-screen for KCNK9 modulators: effect in non-induced cells; shares compounds with KCNK9 block; non-induced KCNK9-HEK293, FluxOR thallium flux; inhibition, % at 10 µM; 4,900 compounds, 40% hits;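 active means thallium signal drop beyond 5 SD of the untreated control mean, on both duplicate plates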;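 further: plate controls were buffer only IC0 wells for no effect and SID17386958 at its maximal inhibitory level for full effect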
KCNK3 confirm: human KCNK3 channel inhibition, confirmation assay. shares compounds with KCNK3 inh. CHO-KCNK3 thallium flux, FluxOR fluorescence; 0% buffer, 100% carvedilol maximal block. ratio percent of control, % at 10 µM. 2,400 compounds, 99% hits. AID 651638;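 active means ratio percent of control, averaged over triplicates, above buffer control mean plus 5 SD, cut at about 64% in these data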;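 further: ratio is the fluorescence rise from min to max over baseline after thallium stimulus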
KCNK3 noninduced: counter-screen for KCNK3 inhibitors: effect in non-induced cells; shares compounds with KCNK3 inh; non-induced KCNK3 parental cells, FluxOR thallium flux; active compounds read low; thallium flux ratio (lower = more inhibition) at 10 µM; 2,400 compounds, 40% hits; AID 651747;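 active means thallium flux ratio, averaged over three wells, more than 5 SD below the buffer control mean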;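 further: host cells are CHO cells without KCNK3 induction; ratio is peak minus trough fluorescence over baseline then normalized to buffer controls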
* hit, by the source's call; i = inactive; x = no result given.

SMILES	KCNK9 block	Cl transport mod	KCNK3 inh	KCNQ1 block	hERG protect	KCNQ1 pot	KCNK9 inh conf	Kir2-1 spec	HEK293 Tl ctr	others
COc1cccc(NC(=O)CSc2nc3c(sc4ccccc43)c(=O)n2CCN(C)C)c1	i	1.3	i	i	-15	i	x	x	x
Cc1cc(C)c(S(=O)(=O)N2CCCCC2)c(C)c1N(C)S(=O)(=O)c1ccccc1	i	-0.19	-8.8*	i	-5	i	i	i	i	KCNK3 confirm=97*;KCNK3 noninduced=0.16*
COc1cccc2c(=O)c(C(=O)NCc3cccs3)c[nH]c12	i	-0.45	i	i	-5	i	x	x	x
O=C(CSc1ccc(-c2ccco2)nn1)c1ccc(F)cc1	i	-3	i	i	-9	i	x	x	x
C/C=C(/C)C(=O)OC1c2c(ccc3ccc(=O)oc23)OC(C)(C)C1OC(=O)/C(C)=C\C (stereo not drawn)	-13*	-1	-9.1*	i	-8	i	59%*	i	35%*	KCNK3 confirm=126*;KCNK3 noninduced=0.14*
O=C(Nc1ccccc1N1CCN(C(=O)c2ccccc2)CC1)c1ccc(Cl)cc1	-13*	0.0066	-15*	i	-22	i	37%*	i	i	KCNK3 confirm=113*;KCNK3 noninduced=i
Cc1c(C(=O)C(C)C)n(C)c2ccccc12	i	0.54	i	i	-5	i	x	x	x
O=C(NCc1ccccc1)c1ccc2ccccc2n1	i	x	i	i	-3	i	x	x	x
COCCN1Cc2cccc(C(=O)Nc3cccc(-c4nc5ccccc5[nH]4)c3)c2C1=O	-13*	-1.9	-10*	i	-18	i	58%*	i	i	KCNK3 confirm=120*;KCNK3 noninduced=0.15*
O=C(Nc1ccccc1)C1=C(O)CC(c2ccco2)CC1=Nc1ccccc1 (stereo not drawn)	-12*	x	i	i	-7	i	27%*	i	36%*	KCNK3 confirm=115*;KCNK3 noninduced=0.16*
CCOc1ccc(CN(C)Cc2cc(=O)oc3c(C)c(C)ccc23)cc1OC	x	x	i	x	x	x	x	x	x
CCNC(=O)CNC(=O)c1nn(Cc2ccccc2)c(=O)c2ccccc12	-10*	x	-13*	i	2	i	60%*	i	24%*	KCNK3 confirm=102*;KCNK3 noninduced=i
Cc1cccc(NC(=O)C2C(c3ccccc3)C2(Cl)Cl)c1 (stereo not drawn)	i	-0.15	i	i	-11	i	i	i	i
COc1ccccc1CNc1cc(CSc2ccc(Cl)cc2)nc(C)n1	i	x	i	i	-6	i	i	46%*	i
CC(C)n1nc(C(=O)Nc2nc3ccc(S(C)(=O)=O)cc3s2)c2ccccc2c1=O	i	x	i	i	-10	i	x	x	x
CCOc1cccc(-c2c(C(=O)N/N=C/c3c(F)cccc3Cl)nnn2-c2nonc2N)c1	-9.4*	x	i	i	-10	i	i	i	i
CSC1=NSC2=NC(=O)/C(=C\c3cccs3)C(=N)N12	i	-0.16	i	i	-10	i	x	x	x
O=C(Nc1cccc(NC(=O)c2cccs2)c1)c1ccc(Br)o1	-16*	x	-10*	i	-12	i	62%*	i	i	KCNK3 confirm=99*;KCNK3 noninduced=i
